According to ChEMBL document CHEMBL4513216, “Probing the Open Global Health Chemical Diversity Library for Multistage-Active Starting Points for Next-Generation Antimalarials” (ACS Infect Dis, 2020):

Assay: Toxicity liver stage against HepG2, at 10uM
Format: cell-based
Parameters: test concentration 10 uM, cell line HepG2-A16-CD81EGFP
Conditions: human, HepG2-A16-CD81EGFP cells; read-out: INHIBITION
Procedure, shortened: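 Uninfected HepG2-A16-CD81EGFP cells, 3 × 10^3 per well, 1536-well, plated on prespotted compound at 10 μM final, parasite-free screening media added to match infected plates; puromycin 10 μM positive, DMSO 0.5% negative; run in parallel with 48 h PbLuc assay at 37 °C, 5% CO2; viability by CellTiter-Glo luminescence, normalized to controls.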

CCNC(=O)COc1cc(CC)c2c(C)nn(-c3ccc(C)cc3)c2n1
cytotoxicity at 10 µM: 0.409%

CC(C)CCN1C(=O)c2ccc(C(=O)NCCc3c[nH]cn3)cc2C1=O
cytotoxicity at 10 µM: -12.5%

COCCCNC(=O)Cc1cc(-c2ccc3c(c2)OCO3)on1
cytotoxicity at 10 µM: 57.7%

N#Cc1ccc(OC2CCN(C(=O)Cc3cccs3)CC2)nc1
cytotoxicity at 10 µM: 1.96%

CCS(=O)(=O)NCc1nc(C)cc(N2CCOCC2)n1
cytotoxicity at 10 µM: -0.978%

O=C([C@@H]1COC[C@H]2CN(CC3CCCC3)C[C@H]21)N1CCOCC1
cytotoxicity at 10 µM: 14.9%

CC(=O)NCC(=O)N1Cc2cc(C#N)ccc2C1c1cnco1 (stereo unspecified)
cytotoxicity at 10 µM: 1.06%

O=S(=O)(c1cccnc1)N1C[C@@H]2COC[C@]2(COCC2CC2)C1
cytotoxicity at 10 µM: 4.83%

Cc1ccc(CN2Cc3c(cnn3C)C(COCC3CC3)C2)s1 (stereo unspecified)
cytotoxicity at 10 µM: 3.91%

COc1ccc(N2CCCC3(C2)CN(c2nncs2)CCO3)cc1 (stereo unspecified)
cytotoxicity at 10 µM: 4.17%

CCc1nn(-c2cc(Oc3cc(C)ccc3C)nc(C)n2)c(N)c1C#N
cytotoxicity at 10 µM: 58.4%

Cn1c(N)c2c(=O)n(C)c(-c3ccc(Cl)cc3Cl)cc2c(C#N)c1=O
cytotoxicity at 10 µM: -5.43%

Cc1nnsc1C(=O)N1CCC(c2nc3ccccc3[nH]2)CC1
cytotoxicity at 10 µM: 2.5%

O=C1CNc2ncnc(Nc3cnn(Cc4ccc(F)cc4)c3)c2N1
cytotoxicity at 10 µM: 6.85%

CN(C)c1cc(C2CCCN(C(=O)c3noc4c3CCCC4)C2)ccn1 (stereo unspecified)
cytotoxicity at 10 µM: -12.3%

CN1CCCC(c2cncc(-c3cccc(C(F)(F)F)c3)n2)C1 (stereo unspecified)
cytotoxicity at 10 µM: 8.92%

COCc1ccc(C(=O)N2CCC(c3cc4nccnc4[nH]3)CC2)cc1
cytotoxicity at 10 µM: -39%

CC(C)c1cc(NC(=O)CNC2CCc3ncnn3C2)on1 (stereo unspecified)
cytotoxicity at 10 µM: 4.44%

O=C(c1cnc2n1CCCC2)N1CCCC1
cytotoxicity at 10 µM: -10.6%

O=c1n(CCNc2cccc3ccccc23)nc2ccccn12
cytotoxicity at 10 µM: 0.392%

O=S(=O)(N1CCC(n2cccc2)CC1)N1CCCC1c1ccco1 (stereo unspecified)
cytotoxicity at 10 µM: 12.7%

CC(=O)NC1CCCN(c2nc3ccccc3cc2CO)C1 (stereo unspecified)
cytotoxicity at 10 µM: -50.1%

CCc1noc(C(C)N2CCN(Cc3noc(C4CC4)n3)CC2)n1 (stereo unspecified)
cytotoxicity at 10 µM: -2.13%

CN(c1ncc(S(N)(=O)=O)s1)C1CCc2ccccc2C1 (stereo unspecified)
cytotoxicity at 10 µM: 11.1%

CC(C)Oc1ncccc1CNC(=O)N1CCOCC1
cytotoxicity at 10 µM: -40.6%

CCN(CC)CC(=O)N1CCN(CCCc2ccncc2)CC1
cytotoxicity at 10 µM: -60.5%

N#Cc1ncn(CCS(=O)(=O)c2ccccc2)n1
cytotoxicity at 10 µM: 1.18%

CCOCCN1CCN(CC(=O)N2CCCC2)CC1C (stereo unspecified)
cytotoxicity at 10 µM: -3.82%

CC(C)(C)c1cnc(CN2CCC(CN3CCOCC3)CC2)o1
cytotoxicity at 10 µM: 3.63%

CC(C)(C)OC(=O)NCCc1csc(N2CCCC2)n1
cytotoxicity at 10 µM: 24.9%

Cc1ccsc1C(=O)NC1CCN(c2cnn(C)c2)C1=O (stereo unspecified)
cytotoxicity at 10 µM: -7.11%

CN1CCN(C(CNC(=O)c2ccc(Cl)cc2F)c2cccs2)CC1 (stereo unspecified)
cytotoxicity at 10 µM: 84.6%

CC(C)C(O)C1(CNC(=O)Nc2ccc(CN3CCOC3=O)cc2)CC1 (stereo unspecified)
cytotoxicity at 10 µM: -5.09%

O=C(Nc1ccnc(OC2CCOC2)c1)c1ccccc1Cl (stereo unspecified)
cytotoxicity at 10 µM: 8.5%

COCCNC(=O)Nc1cccc2c1CCN(S(C)(=O)=O)C2
cytotoxicity at 10 µM: 7.37%

CCc1nccn1C1CCCN(C(=O)c2ccnc(N(C)C)c2)C1 (stereo unspecified)
cytotoxicity at 10 µM: 0.795%

N#CCCCOc1cccnc1NC(=O)Cc1ccccc1F
cytotoxicity at 10 µM: -2.27%

O=C(C[S+]([O-])Cc1ccc(F)cc1Cl)NC1CCCC1 (stereo unspecified)
cytotoxicity at 10 µM: 9.5%

Cc1cc(SC(C)(C)C)ccc1NC(C)C(=O)NC(N)=O (stereo unspecified)
cytotoxicity at 10 µM: -5.36%

CC1CN(C)CCN1C(=O)c1ccc(-n2cnnc2)cc1 (stereo unspecified)
cytotoxicity at 10 µM: 2.84%

CC(C)(C)OC(=O)NC(C)(C(N)=O)c1cccc(Cl)c1 (stereo unspecified)
cytotoxicity at 10 µM: 18.3%

Cc1nc(C)c(C(=O)N2CCN(CCOc3ccccc3C)CC2)o1
cytotoxicity at 10 µM: 1.72%

CO[C@H]1CN(C(=O)OC(C)(C)C)CC1NCc1ccoc1 (stereo partly specified)
cytotoxicity at 10 µM: -51.8%

CC(NCC(=O)Nc1ccc(N2CCCCCC2)cc1)c1cccs1 (stereo unspecified)
cytotoxicity at 10 µM: 1.8%

CC(=O)NC1CCCN(Cc2ccc(-n3ccnc3)cc2)C1 (stereo unspecified)
cytotoxicity at 10 µM: -57.4%

Cc1ncccc1NC(=O)c1nc2c(n1C)CCN(C(=O)C1CC1)C2
cytotoxicity at 10 µM: -99.6%

CNC(=O)c1ncn2c1CN(CCC(C)C)S(=O)(=O)c1ccccc1-2
cytotoxicity at 10 µM: -78.8%

CCc1ncnc2c1CCN(C(=O)c1cccn1C)CC2
cytotoxicity at 10 µM: -73.5%

O=C(c1ccncn1)N1C[C@H]2CCC[C@@]2(COCC2CCOCC2)C1
cytotoxicity at 10 µM: -79.2%

CCNc1nc2c(s1)C(=O)CN(C(=O)NCc1ccccc1)C2
cytotoxicity at 10 µM: 59.1%

CN(Cc1ccncc1)CC1CCCN(CCc2ccc(Cl)cc2)C1 (stereo unspecified)
cytotoxicity at 10 µM: 1.06%

CN(C)c1cnn(CC(=O)N2CCN(Cc3cccs3)CC2)c(=O)c1
cytotoxicity at 10 µM: 1.72%

CS(=O)(=O)NCC(=O)N[C@H]1CN(CC2CC2)C[C@@H]1c1ccccc1
cytotoxicity at 10 µM: -0.29%

Cc1ccc2[nH]c(CNC(=O)C3CC4(CCNCC4)CN3C)nc2c1C (stereo unspecified)
cytotoxicity at 10 µM: -9.66%

CCc1nc(CCn2ccnc2-c2nccn2C)no1
cytotoxicity at 10 µM: -50.2%

COc1cccc(C(=O)N2CCN(C(=O)CCCc3cn[nH]c3)CC2)c1
cytotoxicity at 10 µM: -1.3%

COCCc1noc(C2CCCN(c3nc(N)nc4c3CCCC4)C2)n1 (stereo unspecified)
cytotoxicity at 10 µM: 48.1%

Cc1n[nH]c(C)c1CCCNCc1cn(CCC(N)=O)c2ccccc12
cytotoxicity at 10 µM: 8.45%

CC(=O)N[C@@H]1CN(c2nc(CO)cs2)C[C@H]1c1ccc(C)o1
cytotoxicity at 10 µM: -47%

CC(c1cccs1)N(C)Cc1cnc(-c2ccccn2)nc1 (stereo unspecified)
cytotoxicity at 10 µM: -6.3%

Cc1cccn2c(CNC(C)CCc3ccc(O)cc3)cnc12 (stereo unspecified)
cytotoxicity at 10 µM: 1.95%

CN(C)Cc1csc(-c2nccn2Cc2ccsc2)c1
cytotoxicity at 10 µM: -2.47%

CCN1CC(C(=O)NCc2nn(CC)c3ccccc23)CCC1=O (stereo unspecified)
cytotoxicity at 10 µM: -5.83%

O=C(CO)N1CCCC(N2CCN(c3ccccc3F)CC2)C1 (stereo unspecified)
cytotoxicity at 10 µM: -49.1%

COc1cccc(N2CCN(C(C(=O)O)c3ccc(OC)nc3)CC2)c1 (stereo unspecified)
cytotoxicity at 10 µM: 14.5%

CCc1nc(NCCc2c(C)nn(CC)c2C)c2cnn(C)c2n1
cytotoxicity at 10 µM: 9.33%

CCCc1nc(NCc2c(C)nn(CCC)c2C)c2cnn(C)c2n1
cytotoxicity at 10 µM: 9.66%

N[C@H]1CCCN(S(=O)(=O)c2ccc(C(=O)NCC(F)F)cc2)C1
cytotoxicity at 10 µM: -0.566%

Cc1ccnc(CC(C)N(C)c2cc(CN)nc(C)n2)c1 (stereo unspecified)
cytotoxicity at 10 µM: -48.9%

O=C(Nc1nncs1)N1CCC(CCO)CC1
cytotoxicity at 10 µM: -2.48%

Cc1cccnc1CC(C)Nc1nc(N)nc2c1CCNC2 (stereo unspecified)
cytotoxicity at 10 µM: 2.09%

Cc1nnsc1C(=O)NCc1cccnc1N1CCCC(O)C1 (stereo unspecified)
cytotoxicity at 10 µM: 1.91%

NC1CCN(C2CCN(c3ccc(-c4ccco4)cc3)CC2)CC1
cytotoxicity at 10 µM: 1.03%

CN(CCc1ccccn1)C(=O)c1cn2c(n1)CNCC2
cytotoxicity at 10 µM: -43.5%

Cc1ccc(Sc2ccc(CN3CCC4(CC3)NCCNC4=O)o2)cc1
cytotoxicity at 10 µM: -6.71%

COc1ccccc1OC1CN(C(=O)c2ccccc2C(C)=O)C1
cytotoxicity at 10 µM: 7.6%

CCCN(CCOC)C(=O)c1cc(Cn2c(C)nc3ccccc32)[nH]n1
cytotoxicity at 10 µM: 21.8%

Cc1ccnc(NCc2cn3nc(C)sc3n2)n1
cytotoxicity at 10 µM: -0.449%

Cc1ccnc(NCCSc2nccn2C)n1
cytotoxicity at 10 µM: -42%

Cc1cc(N2CCCN(C(=O)Cc3ccc(O)c(Cl)c3)CC2)ccn1
cytotoxicity at 10 µM: -17.3%

COc1ncc(C2(O)CCN(Cc3ccccc3O)CC2)c(OC)n1
cytotoxicity at 10 µM: 2.33%

CN(Cc1noc(C(C)(C)C)n1)C1CCCN(c2cccnn2)C1 (stereo unspecified)
cytotoxicity at 10 µM: -7.96%

CCN(CC1CCOC1)C(=O)c1ccc(N2CCOCC2)c(F)c1 (stereo unspecified)
cytotoxicity at 10 µM: -2.45%

CCc1nc(CN(C(C)=O)C2CCN(CCc3ccncc3)C2)no1 (stereo unspecified)
cytotoxicity at 10 µM: -22.3%

Cc1ccnc(NC(=O)c2[nH]nc(C(C)C)c2Br)c1
cytotoxicity at 10 µM: 12.9%

COc1cc(C(=O)N2CCCS2(=O)=O)ccc1OC(C)C
cytotoxicity at 10 µM: -17.6%

Clc1ccc(OCCCN2CCOC(Cn3cncn3)C2)cc1 (stereo unspecified)
cytotoxicity at 10 µM: -10%

COC(=O)c1cccn1C1CCN(Cc2cnc3ccccn23)CC1
cytotoxicity at 10 µM: -8.86%

O=C(NCCNc1cnccn1)N1CCN(Cc2cccnc2)CC1
cytotoxicity at 10 µM: 4.07%

Cc1noc(C(C)C)c1C(=O)NCCCN1CCCC1
cytotoxicity at 10 µM: -13.5%

Cn1cc(CC(=O)N2CCC(Nc3cccnn3)CC2)c2ccccc21
cytotoxicity at 10 µM: -9.24%

CCC(=O)N1CCC2(CC1)COCCN2Cc1ccc(F)cc1
cytotoxicity at 10 µM: -76.5%

Cc1ccc(CN2CCCC3(COCCN(Cc4c[nH]nn4)C3)C2)s1 (stereo unspecified)
cytotoxicity at 10 µM: -1.31%

COCC1CN(C(=O)Cc2ccccn2)Cc2ncnn2C1 (stereo unspecified)
cytotoxicity at 10 µM: -2.47%

CCN1CCC2(C1)CN(S(=O)(=O)c1cn(C)cn1)C2
cytotoxicity at 10 µM: -109%

c1ccc(-c2ncc3c(n2)C2(CCN(CC4CC4)C2)COC3)cc1 (stereo unspecified)
cytotoxicity at 10 µM: 0.975%

O=C([C@H]1CCCO1)N1CCCC2(COCCN(c3ccccc3)C2)C1 (stereo partly specified)
cytotoxicity at 10 µM: 13.9%

CC(C)NC(=O)C1(CC2CC(c3ccc(F)cc3)=NO2)CCNCC1 (stereo unspecified)
cytotoxicity at 10 µM: -8.54%

Cn1cnc2c1C(COCC1CCOCC1)CN(C(=O)c1ccco1)C2 (stereo unspecified)
cytotoxicity at 10 µM: -75.5%

Cc1cccc(CN2C[C@@H]3COC[C@]3(CNC(=O)C3CCC3)C2)c1
cytotoxicity at 10 µM: -112%

CC(=O)N1CCCCCC1C1CCN(Cc2nnc(C(C)(C)C)o2)CC1 (stereo unspecified)
cytotoxicity at 10 µM: -42.3%

CNC(=O)COC1COC2(CCN(c3ccc(C#N)cc3)CC2)C1 (stereo unspecified)
cytotoxicity at 10 µM: -75.7%

CN(C)C1CCC2(CCN(Cc3nccn3C)CC2)c2ccccc21 (stereo unspecified)
cytotoxicity at 10 µM: 5.64%

CCCS(=O)(=O)N1C[C@@H]2CN(Cc3cnn(C)c3)CCO[C@@H]2C1
cytotoxicity at 10 µM: 0.835%

CN(C)c1ncnc2c1CCN(CC1CCOCC1)CC2
cytotoxicity at 10 µM: -69.6%

Cc1ccc(C(=O)N2Cc3c(CN4CCCCC4)nn(C)c3C2)cc1C
cytotoxicity at 10 µM: -2.81%

Cc1cccc(N2CC[C@@H]3CN(Cc4csc(C)n4)CCO[C@@H]3C2)n1
cytotoxicity at 10 µM: -4.51%

CCS(=O)(=O)N1CCC2(CC1)CC(COC)N(c1ncccn1)C2 (stereo unspecified)
cytotoxicity at 10 µM: 5.57%

CC(C)Cn1cc2nc(N3CCC(O)CC3)[nH]cc-2c1=O
cytotoxicity at 10 µM: 5.92%

COCCN1C[C@@H]2CC[C@H]1CN(C(=O)c1ccc(Cl)cc1)C2
cytotoxicity at 10 µM: -8.03%

O=C(NC1CCC1)[C@H]1C[C@H]2CN(CC3CC3)C[C@@H]1O2
cytotoxicity at 10 µM: 7.55%
